Here are results for 15 compounds from ChEMBL document CHEMBL2311257, “Synthesis and antioxidant activity of thymol and carvacrol based Schiff bases” (Bioorg Med Chem Lett, 2013).

Assay type in all cases: functional
The nature of assay [1]: Antioxidant activity assessed as ABTS radical scavenging activity at 5 ug/mL. The method in brief:
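ABTS radical cation solution diluted in ethanol to an absorbance of 0.7–0.9 at 734 nm, 30 °C. Equal volume added to ethanolic compound solution (5 µg/mL). Absorbance read after 1 min and converted to percent inhibition.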

Assay [2] relates to Radical scavenging activity. In words: Antioxidant activity assessed as DPPH radical scavenging activity in ethanol solution. The method, boiled down: (§1)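 Compound dissolved in ethanol, then ethanolic DPPH added. Incubated 30 min in the dark. DPPH decrease read as absorbance at 517 nm against an ethanol blank, with ascorbic acid as reference. % activity = [(A0 − Ai)/A0] × 100, where A0 is absorbance without compound and Ai with compound. IC50 taken from activity across concentrations.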

In assay [3] the test system is Radical scavenging activity. In words: Antioxidant activity assessed as DPPH radical scavenging activity in ethanol solution at 50 ug/mL. The method, boiled down:
as §1

For assay [4], the system named is Radical scavenging activity. As to the kind of experiment: Antioxidant activity assessed as DPPH radical scavenging activity in chloroform solution at 25 ug/mL.
In assay [5] the test system is Radical scavenging activity. In words: Antioxidant activity assessed as DPPH radical scavenging activity in ethanol solution at 25 ug/mL. The method in brief: as §1
In assay [6] the test system is Radical scavenging activity. In words: Antioxidant activity assessed as DPPH radical scavenging activity in ethanol solution at 10 ug/mL. The method in brief: as §1
Assay [7] relates to Radical scavenging activity. As to the kind of experiment: Antioxidant activity assessed as DPPH radical scavenging activity in chloroform solution at 100 ug/mL.
Assay [8] relates to Radical scavenging activity. In words: Antioxidant activity assessed as DPPH radical scavenging activity in chloroform solution at 50 ug/mL.
Assay [9] has as its system Radical scavenging activity. As to the kind of experiment: Antioxidant activity assessed as DPPH radical scavenging activity in chloroform solution at 10 ug/mL.
Assay [10] deals with Radical scavenging activity. In words: Antioxidant activity assessed as DPPH radical scavenging activity in ethanol solution at 100 ug/mL. The method, boiled down: as §1
The test system of assay [11] is Radical scavenging activity. As to the kind of experiment: Antioxidant activity assessed as DPPH radical scavenging activity in chloroform solution.
Assay [12] relates to Radical scavenging activity. As to the kind of experiment: Antioxidant activity assessed as DPPH radical scavenging activity in chloroform solution at 5 ug/mL.
Assay [13] concerns Radical scavenging activity. In words: Antioxidant activity assessed as DPPH radical scavenging activity in ethanol solution at 5 ug/mL. The method in brief:
as §1

Converted amounts (≈) assume the structure as drawn. The source made the active and inactive calls. The rule behind the calls is not given here.

Regarding `COc1ccc(/C=N/c2cc(C(C)(C)C)c(O)cc2C)cc1`, in [1], the outcome was Active. Also, the IC50 in [2] came to 13.92 µg/mL (≈ 46.8 µM); in [11] it was 17.55 µg/mL (≈ 59 µM). Moreover, the Activity in assay [3] was 83.4%; in assay [4], 82.6%; in [5], 65%; in assay [6] it was 50%; in [7], 89.8%; in assay [8], 87.3%. Moreover, the Activity in assay [9] was 36.3%; in [10] it was 90.6%; in [12], 19.7%; in assay [13], 29.2%.
Take `Cc1cc(O)c(C(C)(C)C)cc1/N=C/c1ccccc1O`: the result in assay [1] was Active. The IC50 worked out at 10.54 µg/mL (≈ 37.2 µM) in assay [2] and 14.36 µg/mL (≈ 50.7 µM) in [11]. Besides, the Activity came out at 86.4% in assay [3]; 70% in assay [4]; 69.6% in [5]; 51% in assay [6]; 90.9% in [7]; 85.7% in [8]. The Activity amounted to 48.6% in assay [9], 90.7% in assay [10], 24.9% in assay [12] and 29% in assay [13].
In the case of `COc1cc(/C=N/c2cc(C(C)(C)C)c(O)cc2C)cc(OC)c1`, the outcome in assay [1] was Active. Further, the results for the IC50 in assay [2] and in [11] were 20.2 µg/mL (≈ 61.7 µM) and 19.62 µg/mL (≈ 59.9 µM), respectively. The Activity in [3] was determined as 76.9%; in [4] it was 67.9%; in [5] it was 66.1%; in assay [6], 43.8%; in [7], 89.5%; in assay [8], 86.6%. Moreover, the Activity was found to be 36.8% in [9], 80.4% in assay [10], 27% in assay [12] and 26.3% in [13].
In the case of `COc1ccc(/C=N/c2cc(C(C)(C)C)c(O)cc2C)cc1OC`, the result in [1] was Active. Also, the IC50 was 17.03 µg/mL (≈ 52 µM) in assay [2] and 22.05 µg/mL (≈ 67.3 µM) in [11]. In addition, the Activity stood at 81.9% in [3]; 72% in assay [4]; 62.2% in assay [5]; 49% in [6]; 87.1% in [7]; 82.1% in assay [8]. Further, the Activity in assay [9] came to 35.3%; in [10], 90%; in assay [12], 22.6%; in [13] it was 27.4%.
Turning to `COc1cc(/C=N/c2cc(C)c(O)cc2C(C)C)cc(OC)c1OC`, the outcome in assay [1] was Active. Further, the IC50 was 19.05 µg/mL (≈ 55.5 µM) in assay [2] and 25.2 µg/mL (≈ 73.4 µM) in [11]. In addition, the Activity in assay [3] was determined as 76.5%; in assay [4] it was 64.2%; in assay [5], 66.1%; in [6], 45.7%; in [7], 88%; in [8] it was 75.7%. Further, the Activity in assay [9] was 41.8%; in assay [10] it was 87.4%; in [12], 19.7%; in assay [13], 26.4%.
As to `COc1ccc(/C=N/c2cc(C(C)C)c(O)cc2C)cc1`, the result in assay [1] was Active. The results for the IC50 in assay [2] and in [11] were 12.54 µg/mL (≈ 44.3 µM) and 15.79 µg/mL (≈ 55.7 µM), respectively. Moreover, the Activity in [3] worked out at 85%; in assay [4], 74.1%; in assay [5], 77.5%; in assay [6] it was 43.3%; in assay [7], 90.2%; in assay [8], 87.7%. For the same compound, the Activity turned out to be 44.6% in [9], 88.5% in assay [10], 21.8% in assay [12] and 27.3% in assay [13].
`COc1cc(/C=N/c2cc(C(C)C)c(O)cc2C)cc(OC)c1OC`: the outcome in assay [1] was Active. In addition, the IC50 was 22.96 µg/mL (≈ 66.9 µM) in [2] and 22.03 µg/mL (≈ 64.1 µM) in [11]. Also, the Activity in [3] was 73.3%; in assay [4] it was 68.2%; in [5], 65.4%; in assay [6] it was 41.6%; in assay [7], 89.9%; in assay [8], 82.9%. Besides, the Activity in [9] amounted to 39.8%; in [10], 83.1%; in assay [12], 20.7%; in assay [13], 26%.
Regarding `Cc1cc(/N=C/c2ccc(O)cc2)c(C(C)C)cc1O`, the outcome in assay [1] was Active. The IC50 was 9.76 µg/mL (≈ 36.2 µM) in [2] and 15.13 µg/mL (≈ 56.2 µM) in [11]. Also, the Activity worked out at 82.9% in assay [3]; 66.2% in assay [4]; 70.4% in assay [5]; 48.6% in [6]; 88.1% in assay [7]; 75.9% in assay [8]. For the same compound, the Activity in assay [9] came to 42.8%; in [10] it was 92.2%; in assay [12], 36.1%; in assay [13], 33.7%.
Consider `Cc1cc(O)c(C(C)C)cc1/N=C/c1cc(Br)c(O)c(Br)c1`, for which, in assay [1], the outcome was Active. Further, the figures for the IC50 in assay [2] and in [11] were 8.33 µg/mL (≈ 19.5 µM) and 17.98 µg/mL (≈ 42.1 µM), respectively. For the same compound, the Activity in [3] was 92.3%; in [4] it was 69.2%; in assay [5] it was 78.7%; in [6], 51.8%; in assay [7], 90.1%; in assay [8] it was 77.4%. Further, the Activity in assay [9] was found to be 46.1%; in assay [10], 95.2%; in assay [12], 25.2%; in assay [13], 24.1%.
`Cc1cc(O)c(C(C)(C)C)cc1/N=C/c1cc(Br)cc(Br)c1O`: in [1], the outcome was Active. For the same compound, the IC50 in assay [2] was 11.45 µg/mL (≈ 26 µM); in assay [11], 13.46 µg/mL (≈ 30.5 µM). In addition, the Activity in assay [3] turned out to be 88.8%; in assay [4], 76.4%; in [5], 72.7%; in assay [6], 48.2%; in assay [7], 90.7%; in assay [8] it was 86.1%. In addition, the Activity was found to be 45.2% in [9], 90.1% in [10], 24.6% in [12] and 26.7% in assay [13].
For the compound `Cc1cc(O)c(C(C)C)cc1/N=C/c1ccc(O)cc1`, in assay [1], the result was Active. The values for the IC50 in [2] and in assay [11] were 9.02 µg/mL (≈ 33.5 µM) and 13.32 µg/mL (≈ 49.5 µM), respectively. For the same compound, the Activity was determined as 89.8% in assay [3]; 70.2% in [4]; 77.1% in [5]; 51.8% in assay [6]; 93% in [7]; 84.5% in assay [8]. Besides, the Activity in assay [9] was 50%; in [10], 92.9%; in [12], 26%; in [13] it was 24.4%.
On to `COc1cc(/C=N/c2cc(C(C)(C)C)c(O)cc2C)cc(OC)c1OC`, for which the outcome in assay [1] was Active. Besides, the IC50 in assay [2] was found to be 18.79 µg/mL (≈ 52.6 µM); in assay [11] it was 18.6 µg/mL (≈ 52 µM). Moreover, the Activity in [3] stood at 81%; in [4], 75.8%; in assay [5] it was 65.4%; in assay [6], 44.9%; in assay [7], 91.8%; in assay [8] it was 81.7%. Further, the Activity in assay [9] was 45.2%; in assay [10] it was 84.4%; in [12] it was 17.3%; in [13], 25.9%.
For `COc1ccc(/C=N/c2cc(C)c(O)cc2C(C)C)cc1`, in assay [1], the result was Active. The IC50 in [2] came out at 13.5 µg/mL (≈ 47.6 µM); in assay [11] it was 16.24 µg/mL (≈ 57.3 µM). Also, the Activity in assay [3] is 78.9%; in assay [4], 67.1%; in assay [5] it was 69.2%; in [6], 47.5%; in [7] it was 88.7%; in assay [8] it was 78.4%. For the same compound, the Activity in assay [9] turned out to be 41%; in assay [10], 89.5%; in [12] it was 34.2%; in assay [13] it was 30.9%.
In the case of `Cc1cc(O)c(C(C)C)cc1/N=C/c1cc(Br)cc(Br)c1O`, the result in assay [1] was Active. Also, the IC50 in assay [2] came to 12.76 µg/mL (≈ 29.9 µM); in assay [11], 19.19 µg/mL (≈ 44.9 µM). The Activity in [3] was 85.9%; in [4], 68.3%; in assay [5] it was 75.9%; in assay [6], 44.2%; in [7], 85.3%; in [8], 78.1%. Further, the Activity in assay [9] came out at 45.1%; in [10], 88.7%; in [12] it was 24.3%; in [13] it was 26.8%.
With `Cc1cc(O)c(C(C)(C)C)cc1/N=C/c1ccc(O)cc1`, the outcome in assay [1] was Active. In addition, the IC50 in assay [2] is 8.77 µg/mL (≈ 30.9 µM); in assay [11] it was 14.26 µg/mL (≈ 50.3 µM). Further, the Activity came out at 89.3% in assay [3]; 63.3% in assay [4]; 70.9% in assay [5]; 50.8% in assay [6]; 92.6% in assay [7]; 82.3% in assay [8]. Besides, the Activity in [9] is 49.6%; in assay [10] it was 94.6%; in assay [12], 31%; in [13], 31%.
